From ChEMBL document CHEMBL5042485 (J Med Chem, 2022)
Active and inactive are the calls of the source. The rule behind the calls is not given here.

Assays:
[1] = test system: HCC70; assay: Antiproliferative activity against human HCC70 cells incubated for 72 hrs by Celltiter-glo assay; assay type: functional, cell-based; details: HCC70, 72 h
How it was run: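 HCC70 cells in log growth plated the day before, then incubated with compound for 72 h at ten concentrations from 4 to 0.000126 μM, duplicates per dose. Read-out was CellTiter-Glo 2.0 viability. Inhibition was calculated against the averaged DMSO signal on the same plate.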

[2] = biological target: Cyclin-dependent kinase 2/cyclin E1 (Homo sapiens, UniProt P24941); assay: Inhibition of CDK2/cyclin E1 (unknown origin) using 5-FAM-labeled peptide as substrate in presence of ATP by mobility shift assay; assay type: protein-complex assay
How it was run: (§1)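 Conditions by kinase: CDK2/cyclin E1 0.5 nM with 100 μM ATP; CDK9/cyclin T1 8 nM with 30 μM ATP; CDK12/cyclin K 50 nM with 30 μM ATP.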

[3] = Apparent permeability across apical to basolateral side in MDCK cells; assay type: ADME, cell-based, Canis lupus familiaris; details: dog
[4] = biological target: CDK9/cyclin T1 (Homo sapiens, UniProt P50750); assay: Inhibition of CDK9/cyclin T1 (unknown origin) using 5-FAM-labeled peptide as substrate in presence of ATP by mobility shift assay; assay type: protein-complex assay; how it was run: as §1
Chain of CDK9/cyclin T1 (O60563 whole entry): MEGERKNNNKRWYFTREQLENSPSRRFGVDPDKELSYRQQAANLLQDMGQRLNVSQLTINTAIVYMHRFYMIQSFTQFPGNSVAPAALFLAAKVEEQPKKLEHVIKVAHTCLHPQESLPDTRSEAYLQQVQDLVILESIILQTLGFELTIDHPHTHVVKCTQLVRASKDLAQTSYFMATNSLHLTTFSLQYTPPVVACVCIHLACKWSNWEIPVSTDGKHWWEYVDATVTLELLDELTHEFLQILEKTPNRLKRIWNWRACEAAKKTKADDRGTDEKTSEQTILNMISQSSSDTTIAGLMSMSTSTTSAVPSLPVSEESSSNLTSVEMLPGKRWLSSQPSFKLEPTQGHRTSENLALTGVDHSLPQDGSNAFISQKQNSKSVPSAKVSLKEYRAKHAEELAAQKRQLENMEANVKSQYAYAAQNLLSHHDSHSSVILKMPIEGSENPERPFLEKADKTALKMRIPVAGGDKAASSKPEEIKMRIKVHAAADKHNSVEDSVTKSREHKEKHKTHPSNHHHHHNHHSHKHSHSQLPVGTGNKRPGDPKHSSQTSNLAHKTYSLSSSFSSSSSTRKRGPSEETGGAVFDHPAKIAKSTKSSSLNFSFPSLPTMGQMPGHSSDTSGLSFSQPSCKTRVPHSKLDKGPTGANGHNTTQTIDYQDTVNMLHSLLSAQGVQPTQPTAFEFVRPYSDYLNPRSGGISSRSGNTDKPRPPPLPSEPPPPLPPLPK
Chain of CDK9/cyclin T1 (P50750 whole entry): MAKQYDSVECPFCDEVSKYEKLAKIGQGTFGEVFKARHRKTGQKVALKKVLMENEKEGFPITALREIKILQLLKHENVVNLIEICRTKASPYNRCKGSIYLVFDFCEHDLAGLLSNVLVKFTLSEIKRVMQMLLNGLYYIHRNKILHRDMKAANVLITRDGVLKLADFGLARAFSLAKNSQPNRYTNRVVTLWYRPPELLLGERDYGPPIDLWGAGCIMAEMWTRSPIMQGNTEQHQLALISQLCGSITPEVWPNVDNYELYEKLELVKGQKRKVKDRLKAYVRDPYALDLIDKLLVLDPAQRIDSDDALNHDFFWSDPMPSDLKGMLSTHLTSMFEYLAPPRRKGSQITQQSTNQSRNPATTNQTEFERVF

[5] = Metabolic stability in mouse liver microsomes assessed as intrinsic clearance; assay type: ADME, Microsome; details: read-out: CLH
[6] = biological target: Cyclin-dependent kinase 7/ cyclin H (Homo sapiens, UniProt P50613); assay: Binding affinity to full length CDK7 (1 to 346 residues) /N-terminal TEV cleavable 6His tagged full length cyclinH (1 to 323 residues) (unknown origin) expressed in baculovirus infected Sf9 cells by Surface plasmon resonance assay
Chain of Cyclin-dependent kinase 7/ cyclin H (P51946 whole entry, the tested form may be a part): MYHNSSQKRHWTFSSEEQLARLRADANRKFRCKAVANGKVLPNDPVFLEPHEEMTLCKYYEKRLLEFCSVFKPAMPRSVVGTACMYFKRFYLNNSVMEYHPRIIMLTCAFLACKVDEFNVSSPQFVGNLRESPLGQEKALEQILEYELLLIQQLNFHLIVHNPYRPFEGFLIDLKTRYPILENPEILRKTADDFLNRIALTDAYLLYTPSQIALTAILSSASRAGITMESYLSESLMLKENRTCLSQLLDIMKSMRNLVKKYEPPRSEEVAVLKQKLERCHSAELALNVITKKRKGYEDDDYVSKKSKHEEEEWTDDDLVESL
Chain of Cyclin-dependent kinase 7/ cyclin H (P50613 whole entry, the tested form may be a part): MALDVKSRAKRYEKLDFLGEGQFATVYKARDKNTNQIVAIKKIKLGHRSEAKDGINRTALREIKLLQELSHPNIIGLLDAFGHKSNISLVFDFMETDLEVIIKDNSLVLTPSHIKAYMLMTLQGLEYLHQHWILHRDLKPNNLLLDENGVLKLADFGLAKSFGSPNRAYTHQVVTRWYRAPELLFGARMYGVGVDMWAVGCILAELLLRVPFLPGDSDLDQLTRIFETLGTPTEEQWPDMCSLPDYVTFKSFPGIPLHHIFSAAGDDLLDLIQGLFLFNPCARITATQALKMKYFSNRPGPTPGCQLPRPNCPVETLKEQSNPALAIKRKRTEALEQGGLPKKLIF
How it was run: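 SPR on CDK7/cyclin H dimer, amine-coupled to a CM5 chip at 200–400 RU, with reference flow cells subtracted. Titration was 9-step 2-fold from 20 nM in HEPES pH 7.5, 150 mM NaCl, 0.05% P20, with 70 s contact and 300 s dissociation. Slow off-rate binders were rerun 4-step 3-fold from 10 nM with 1800 s dissociation.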

[7] = Oral bioavailability in CD-1 mouse 5 mg/kg measured upto 24 hrs by LC-MS/MS analysis; assay type: ADME, organism-based; details: in vivo
How it was run: (§2)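 Male CD1 mice, three per group, dosed by tail-vein injection (1 mg/kg) or oral gavage (5 mg/kg). Saphenous blood was drawn at 0.25–24 h and plasma analysed by LC–MS/MS.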

[8] = Lipophilicity, log D of compound; assay type: physicochemical; details: octanol/water
[9] = Unbound clearance in CD-1 mouse at 1 mg/kg, iv measured upto 24 hrs by LC-MS/MS analysis; assay type: ADME, organism-based; details: in vivo; how it was run: as §2
[10] = biological target: CDK12/Cyclin K (Homo sapiens, UniProt Q9NYV4); assay: Inhibition of CDK12/cyclin K (unknown origin) using 5-FAM-labeled peptide as substrate in presence of ATP by mobility shift assay; assay type: protein-complex assay; how it was run: as §1
Chain of CDK12/Cyclin K (O75909 whole entry): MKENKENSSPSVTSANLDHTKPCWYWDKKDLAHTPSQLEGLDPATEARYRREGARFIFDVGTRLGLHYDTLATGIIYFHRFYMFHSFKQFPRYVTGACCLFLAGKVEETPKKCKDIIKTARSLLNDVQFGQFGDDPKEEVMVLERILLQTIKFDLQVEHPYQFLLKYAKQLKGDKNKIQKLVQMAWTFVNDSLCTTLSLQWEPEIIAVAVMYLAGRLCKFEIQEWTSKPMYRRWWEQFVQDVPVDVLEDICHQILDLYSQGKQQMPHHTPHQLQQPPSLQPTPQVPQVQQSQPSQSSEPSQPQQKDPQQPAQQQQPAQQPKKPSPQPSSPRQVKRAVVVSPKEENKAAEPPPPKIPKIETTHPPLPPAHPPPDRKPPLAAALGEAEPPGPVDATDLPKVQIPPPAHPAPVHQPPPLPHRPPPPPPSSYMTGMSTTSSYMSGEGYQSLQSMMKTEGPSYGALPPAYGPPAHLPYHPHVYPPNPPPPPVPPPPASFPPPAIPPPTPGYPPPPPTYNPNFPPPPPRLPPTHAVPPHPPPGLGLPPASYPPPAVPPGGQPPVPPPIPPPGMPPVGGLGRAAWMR
Chain of CDK12/Cyclin K (Q9NYV4 whole entry): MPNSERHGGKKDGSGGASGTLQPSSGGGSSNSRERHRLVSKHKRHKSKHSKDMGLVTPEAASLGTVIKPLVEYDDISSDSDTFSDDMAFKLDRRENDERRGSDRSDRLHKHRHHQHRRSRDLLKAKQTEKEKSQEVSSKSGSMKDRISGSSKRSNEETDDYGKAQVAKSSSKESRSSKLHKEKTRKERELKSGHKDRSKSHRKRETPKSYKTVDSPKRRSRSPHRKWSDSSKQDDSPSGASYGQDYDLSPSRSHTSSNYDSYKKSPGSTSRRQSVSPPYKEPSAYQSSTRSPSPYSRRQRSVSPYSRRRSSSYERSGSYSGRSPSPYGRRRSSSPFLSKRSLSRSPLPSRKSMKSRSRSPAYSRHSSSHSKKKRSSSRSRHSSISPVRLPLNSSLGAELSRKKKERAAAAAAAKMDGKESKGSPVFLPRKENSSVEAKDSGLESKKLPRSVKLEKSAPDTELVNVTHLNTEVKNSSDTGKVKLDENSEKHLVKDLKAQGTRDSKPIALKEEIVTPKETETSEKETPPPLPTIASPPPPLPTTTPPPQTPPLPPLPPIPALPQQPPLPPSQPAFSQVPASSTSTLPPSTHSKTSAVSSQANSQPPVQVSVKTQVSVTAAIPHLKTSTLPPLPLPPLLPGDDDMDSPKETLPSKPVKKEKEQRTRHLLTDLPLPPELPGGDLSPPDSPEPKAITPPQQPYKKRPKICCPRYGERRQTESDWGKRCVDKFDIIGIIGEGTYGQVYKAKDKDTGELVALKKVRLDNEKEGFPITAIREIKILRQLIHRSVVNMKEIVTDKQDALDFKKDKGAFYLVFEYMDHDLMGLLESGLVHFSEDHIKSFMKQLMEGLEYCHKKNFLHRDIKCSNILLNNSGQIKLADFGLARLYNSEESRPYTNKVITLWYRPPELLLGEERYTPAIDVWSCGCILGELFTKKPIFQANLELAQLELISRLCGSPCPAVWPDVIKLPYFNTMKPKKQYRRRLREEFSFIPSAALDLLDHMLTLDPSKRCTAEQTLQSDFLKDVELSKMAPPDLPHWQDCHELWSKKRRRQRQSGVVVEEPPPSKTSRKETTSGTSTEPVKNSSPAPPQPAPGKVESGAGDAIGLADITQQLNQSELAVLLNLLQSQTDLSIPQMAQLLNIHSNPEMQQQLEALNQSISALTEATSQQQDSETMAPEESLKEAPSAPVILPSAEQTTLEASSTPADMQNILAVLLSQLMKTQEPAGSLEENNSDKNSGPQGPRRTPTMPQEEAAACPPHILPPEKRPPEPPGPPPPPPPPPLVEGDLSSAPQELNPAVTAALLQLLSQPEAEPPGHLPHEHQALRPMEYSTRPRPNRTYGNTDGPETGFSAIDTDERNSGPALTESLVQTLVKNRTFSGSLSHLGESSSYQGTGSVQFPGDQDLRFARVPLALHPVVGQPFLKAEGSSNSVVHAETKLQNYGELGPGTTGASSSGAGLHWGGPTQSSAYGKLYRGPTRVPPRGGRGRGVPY

[11] = test system: HCC70; assay: Antitumour activity against human HCC70 cells xenografted in po dosed BALB/c mouse assessed as tumour growth inhibition administered twice daily for 21 days measured after 7 days post treatment by vernier caliper method; assay type: functional, organism-based; details: dose 2.5-4 mg/kg, time 28.0 day
How it was run: (§3)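 Female Balb/c nude mice, 6–8 weeks old, implanted subcutaneously with HCC70 cells. At 150–200 mm3 tumours, mice were randomized, 10 per arm. Dosing was by oral gavage for 21 days, then a 7-day observation period: 2 mg/kg QD, or 2.5 or 4 mg/kg BID. Tumour volume was measured by caliper and body weight recorded twice weekly. TGI was calculated from tumour volumes.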

[12] = test system: HCC70; assay: Antitumour activity against human HCC70 cells xenografted in BALB/c mouse assessed as tumour growth inhibition at 4 mg/kg, po bid for 21 days measured after 7 days post treatment by vernier caliper method; assay type: functional, organism-based; details: time 28.0 day; how it was run: as §3

Row | Compound | IC50 [2] [nM] | Papp A→B [3] [nm/s] | IC50 [4] [nM] | CLint scaled [5] [L/h/kg] | Kd [6] [nM] | bioavailability [7] [%] | logD [8] | CL free [9] [L/h/kg] | IC50 [10] [nM] | EC50 [1] [nM] | Activity [11] | Activity [12]
1 | CP(C)(=O)c1cccc2c(-c3nc(N[C@H]4CCCNC4)ncc3C(F)(F)F)c[nH]c12 | 414 | 10.2 | 286 | < 2.28 | 0.08 | 3 | 0.78 | 4.38 | 102 | 0.2 | – | –
2 | Clc1cnc(N[C@H]2CCCNC2)nc1-c1c[nH]c2ccccc12 | 102 | 52.6 | 23 | 6.54 | 0.33 | 39 | 1.78 | 27.4 | 29 | 40 | – | –
3 | CC1(C)CC[C@H](Nc2ncc(C(F)(F)F)c(-c3c[nH]c4ccccc34)n2)CN1 | 128 | – | 71 | 6.96 | 0.34 | – | 2.48 | – | 95 | – | – | –
4 | CC1(C)CNC[C@@H](Nc2ncc(C(F)(F)F)c(-c3c[nH]c4ccccc34)n2)C1 | 52 | – | 41 | 7.2 | 0.21 | 40 | 3.07 | 88.62 | 36 | – | – | –
5 | CCc1cnc(N[C@H]2CCCNC2)nc1-c1c[nH]c2c(S(C)(=O)=O)c(C#N)ccc12 | 1640 | 11.2 | 907 | 5.34 | 0.15 | – | 0.49 | 23.6 | 215 | 287 | – | –
6 | CCc1cnc(N[C@H]2CCCNC2)nc1-c1c[nH]c2ccccc12 | 923 | 4.9 | 430 | 6.42 | 0.4 | 2 | 1.29 | 28.4 | 135 | 230 | – | –
7 | N#Cc1ccc2c(-c3nc(N[C@H]4CCCNC4)ncc3C(F)(F)F)c[nH]c2c1 | 347 | 46.3 | 86 | 3.72 | 0.09 | 43 | 2.28 | 39.4 | 60 | 36 | – | –

The next lines start with results.

Row | IC50 [2] [nM] | Papp A→B [3] [nm/s] | IC50 [4] [nM] | CLint scaled [5] [L/h/kg] | Kd [6] [nM] | bioavailability [7] [%] | logD [8] | CL free [9] [L/h/kg] | IC50 [10] [nM] | Compound | EC50 [1] [nM] | Activity [11] | Activity [12]
8 | 284 | 18.6 | 60 | < 2.28 | 0.08 | 5 | 1.05 | 22.1 | 33 | CS(=O)(=O)c1c(C#N)ccc2c(-c3nc(N[C@H]4CCCNC4)ncc3C(F)(F)F)c[nH]c12 | 15 | – | –
9 | 78 | 32.8 | 32 | < 2.28 | 0.07 | 49 | 1.33 | 18.5 | 15 | CS(=O)(=O)c1cccc2c(-c3nc(N[C@H]4CCCNC4)ncc3C(F)(F)F)c[nH]c12 | 14 | – | –
10 | 299 | 8.6 | 133 | < 2.28 | 0.1 | – | 1.31 | 43.7 | 69 | CS(=O)(=O)c1ccc2c(-c3nc(N[C@H]4CCCNC4)ncc3C(F)(F)F)c[nH]c2c1 | 89 | – | –
11 | 771 | 33.2 | 572 | 9.84 | 0.06 | 28 | 2.7 | 35.8 | 156 | CC1(C)CNC[C@@H](Nc2ncc(C(F)(F)F)c(-c3c[nH]c4c(P(C)(C)=O)c(C#N)ccc34)n2)C1 | 1 | – | –
12 | 460 | 16.3 | 138 | 9 | 0.1 | 16 | 2.71 | 30.8 | 112 | Cc1noc(C)c1-c1ccc2c(-c3nc(N[C@H]4CCCNC4)ncc3C(F)(F)F)c[nH]c2c1 | – | – | –
13 | 42 | 111 | 21 | 7.62 | 0.15 | 100 | 2.02 | 34.1 | 24 | FC(F)(F)c1cnc(N[C@H]2CCCNC2)nc1-c1c[nH]c2ccccc12 | 11 | – | –
14 | 189 | 46.2 | 90 | < 2.28 | 0.03 | 36 | 2.6 | 42.7 | 75 | Cc1noc(C)c1-c1ccc2c(-c3nc(N[C@H]4CCCNC4)ncc3C(F)(F)F)c[nH]c2n1.Cl | 9 | Dose-Dependent Effect | Active
